The values that follow come from ChEMBL document CHEMBL2331495, “Novel pyrazole derivatives as neutral CB₁ antagonists with significant activity towards food intake” (Eur J Med Chem, 2013).

The term Ki denotes a dissociation constant, usually derived from enzyme kinetics or from competition with a known ligand. Read a low Ki as tighter binding.

The structures appear in SMILES notation. Activity calls are given as the source filed them. The calls are words filed in the database; no cut-off is given here.

For one data set, the target named is Cannabinoid receptor 1 (Mus musculus, UniProt P47746). Briefly: Displacement of [3H]CP55940 from CB1 receptor in CD1 mouse brain membrane without cerebellum by liquid scintillation counting analysis. The data set is classed as cell membranes. In general terms: In a radioligand displacement assay an active substance lowers the binding of a labelled ligand.
Sequence of Cannabinoid receptor 1 (P47746 whole entry): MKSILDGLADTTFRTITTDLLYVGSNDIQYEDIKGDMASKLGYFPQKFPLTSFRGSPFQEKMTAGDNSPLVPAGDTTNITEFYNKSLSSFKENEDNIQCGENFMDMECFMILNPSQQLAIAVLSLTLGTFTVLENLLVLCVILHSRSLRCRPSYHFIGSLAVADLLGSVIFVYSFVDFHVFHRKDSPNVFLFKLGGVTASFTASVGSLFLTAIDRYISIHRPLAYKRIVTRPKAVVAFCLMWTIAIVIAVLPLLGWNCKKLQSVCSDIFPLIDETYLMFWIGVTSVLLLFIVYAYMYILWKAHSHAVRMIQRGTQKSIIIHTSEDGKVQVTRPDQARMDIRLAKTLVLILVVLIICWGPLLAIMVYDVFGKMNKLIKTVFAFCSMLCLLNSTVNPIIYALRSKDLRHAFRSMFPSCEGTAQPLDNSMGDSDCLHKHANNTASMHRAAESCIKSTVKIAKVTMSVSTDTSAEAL
The target of a further data set is Cannabinoid receptor 2 (Mus musculus, UniProt P47936). Kind of data set: Displacement of [3H]CP55940 from CB2 receptor in CD1 mouse spleen membrane by liquid scintillation counting analysis. The data set is classed as cell membranes.
Sequence of Cannabinoid receptor 2 (P47936 whole entry): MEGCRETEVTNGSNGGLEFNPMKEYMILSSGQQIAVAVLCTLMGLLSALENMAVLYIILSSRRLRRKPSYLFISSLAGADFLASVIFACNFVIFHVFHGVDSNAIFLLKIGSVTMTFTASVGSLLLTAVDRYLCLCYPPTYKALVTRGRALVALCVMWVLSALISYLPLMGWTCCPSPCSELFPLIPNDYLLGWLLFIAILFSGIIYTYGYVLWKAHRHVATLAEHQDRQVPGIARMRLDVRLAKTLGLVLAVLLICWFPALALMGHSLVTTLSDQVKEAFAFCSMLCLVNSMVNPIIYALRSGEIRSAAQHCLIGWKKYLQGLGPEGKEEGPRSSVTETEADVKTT
The target of data set [1] is Cannabinoid receptor 1 (Mus musculus) (UniProt P47746). Briefly: Neutral antagonist activity at CB1 receptor in albino CD1 mouse vas deferens assessed as rightward shift in WIN 55,212-2 concentration response curve for electrically evoked contractions at 0.1 to 10 uM treated 20 mins before first addition of WIN 55,212-2. Summed up:
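Vas deferens from male albino CD1 mice, electrically stimulated as for twitch studies, in Krebs-Henseleit at 37 °C. Compound at a fixed concentration (0.1, 1 or 10 μM; DMSO ≤0.1%) was added 20 min before cumulative WIN 55,212-2. Inhibition of twitches was expressed as percentage of the pre-WIN amplitude; mean ± SEM.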

The target is the same in data set [2]. Kind of data set: Agonist activity at CB1 receptor in mouse N1E-115 cells assessed as increase in ERK1/2 phosphorylation after 10 mins by Western blot analysis. The data set is classed as cell-based. Summed up:
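N1E-115 cells were grown in high-glucose DMEM with 10% FBS at 37 °C, 5% CO2. They were exposed for 10 min to compounds in D-PBS with 1% DMSO, then lysed at 4 °C. P-ERK 1/2 was measured by western blot at 40 µg total protein and expressed as percentage of vehicle. Five independent experiments; one-way ANOVA.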
(In general: Immunoblotting shows a protein as a band on a membrane.)

For data set [3] the target is unchanged. Kind of data set: Neutral antagonist activity at CB1 receptor in mouse N1E-115 cells assessed as inhibition of WIN 55,212-2-induced ERK1/2 phosphorylation at 1 uM treated 5 mins prior to WIN 55,212-2 challenge by Western blot analysis. The data set is classed as cell-based. Summed up: (§1)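 N1E-115 cells were pretreated for 5 min with compound (0.1-1.0 μM; dissolved in D-PBS with 1% DMSO), then exposed for 10 min to WIN55,212-2 (25 nM). Lysates (40 µg total protein) were western blotted for P-ERK 1/2 and expressed as percentage of vehicle. Five independent experiments; one-way ANOVA.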

For data set [4], the species on record is Mus musculus. Briefly: Selectivity ratio of Ki for CB1 receptor in CD1 mouse brain membrane without cerebellum to Ki for CB2 receptor in CD1 mouse spleen membrane. The data set is classed as cell membranes.
In data set [5] the target is Cannabinoid receptor 1 (Mus musculus) (UniProt P47746). Kind of data set: Intrinsic activity at CB1 receptor in albino CD1 mouse vas deferens assessed as increase in amplitude of electrically evoked contractions at 0.1 to 100 uM. Summed up:
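Vas deferens from male albino CD1 mice (30-40 g) was held at 0.5 g tension in Krebs-Henseleit at 37 °C, gassed with 95% O2/5% CO2. Twitches were evoked by 0.5-s trains of three 0.5-ms pulses at 110% maximal voltage, 0.1 Hz. Compounds (DMSO ≤0.1%) were added once responses were reproducible. Contraction amplitude was compared with control; mean ± SEM, n=5; ANOVA with Bonferroni test.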

The subject of data set [6] is Mus musculus. Briefly: Toxicity in C57Bl6/J mouse assessed as observable adverse events at 20 mg/kg, ip. The format is organism-based. The arrangement: dose 20 mg/kg, route intraperitoneal. The settings on record: in vivo.
Data set [7] deals with Mus musculus. Kind of data set: Reduction of food intake in fasted C57Bl6/J mouse at 10 to 20 mg/kg, ip administered 15 mins prior to food presentation measured after 2 to 3 hrs. The data set is classed as functional, organism-based. A digest of the protocol:
(§2)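 Male-unspecified C57Bl6/J mice (20-25 g) were housed singly on a reverse light-dark cycle and fasted 18 h. Compounds in saline with 2.5% Tween 80 and 2.5% ethanol, or vehicle, were given ip; food was presented 15 min later. Intake was recorded over 3 h. Mean ± SEM; two-way ANOVA with Bonferroni test.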

Data set [8] concerns the target Cannabinoid receptor 1 (Homo sapiens) (UniProt P21554). Kind of data set: Intrinsic activity at human recombinant CB1 receptor transfected in CHO cells assessed as effect on [35S]GTPgammaS binding up to 0.1 uM after 1 hr by liquid scintillation spectrometry. The data set is classed as functional, cell-based. A digest of the protocol: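 […] used CHO cells expressing human recombinant CB1, incubated with [³⁵S]GTPγS and a range of compound concentrations alone for 1 h at 37 °C. The reaction was stopped with ice-cold Tris/BSA, filtered on glass-fibre filters and read by liquid scintillation spectrometry. Data are percentage stimulation over basal, mean ± SEM of five experiments.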
(In general: GTPγS is a poorly hydrolysed GTP analogue; its binding reports G protein activation.)

For data set [9], the target named is Cannabinoid receptor 1 (Mus musculus) (UniProt P47746). Briefly: Neutral antagonist activity at CB1 receptor in mouse N1E-115 cells assessed as inhibition of WIN 55,212-2-induced ERK1/2 phosphorylation at 125 to 500 nM treated 5 mins prior to WIN 55,212-2 challenge by Western blot analysis. The format is cell-based. A digest of the protocol:
as §1

In data set [10] the test system is Mus musculus. Briefly: Reduction of food intake in fasted C57Bl6/J mouse at 10 to 20 mg/kg, ip administered 15 mins prior to food presentation measured after 1 to 3 hrs. The format is functional, organism-based. A digest of the protocol:
as §2

Data set [11] has as its target Cannabinoid receptor 1 (Mus musculus) (UniProt P47746). The settings on record: N1E-115, 1 uM.
The subject of data set [12] is Mus musculus. Kind of data set: Increase in food intake in fasted C57Bl6/J mouse at 3 to 10 mg/kg, ip administered 15 mins prior to food presentation measured after 3 hrs. The data set is classed as functional, organism-based.
Data set [13] concerns Mus musculus. Briefly: Reduction of food intake in fasted C57Bl6/J mouse at 3 to 10 mg/kg, ip administered 15 mins prior to food presentation measured after 1 hr. The format is functional, organism-based. A digest of the protocol: as §2
Data set [14] deals with Mus musculus. Kind of data set: Toxicity in C57Bl6/J mouse assessed as locomotion blockage at 20 mg/kg, ip. The data set is classed as organism-based. On the set-up: dose 20 mg/kg, route intraperitoneal. The note with it: in vivo. A digest of the protocol: (§3)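 Fasted C57Bl6/J mice from the food-intake test were given 20 mg/kg ip in saline with Tween 80 and ethanol (each 2.5 wt%).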

Data set [15] relates to Mus musculus. Kind of data set: Toxicity in C57Bl6/J mouse assessed as mortality at 20 mg/kg, ip. The note with it: in vivo. On the set-up: dose 20 mg/kg, route intraperitoneal. The format is organism-based. Summed up: as §3
The test system of data set [16] is Mus musculus. Kind of data set: Reduction of food intake in fasted C57Bl6/J mouse at 10 to 20 mg/kg, ip administered 15 mins prior to food presentation measured for 2 hrs. The data set is classed as functional, organism-based. Summed up:
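C57Bl6/J mice (20-25 g), housed singly on a reverse light-dark cycle and fasted 18 h. Dosed ip at 10 and 20 mg/kg in saline with Tween 80 and ethanol (each 2.5 wt%). Weighed food presented 15 min later; intake followed over 3 h. Mean ± SEM; two-way ANOVA with Bonferroni post hoc versus vehicle.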

Sequence of Cannabinoid receptor 1 (Homo sapiens) (P21554 whole entry): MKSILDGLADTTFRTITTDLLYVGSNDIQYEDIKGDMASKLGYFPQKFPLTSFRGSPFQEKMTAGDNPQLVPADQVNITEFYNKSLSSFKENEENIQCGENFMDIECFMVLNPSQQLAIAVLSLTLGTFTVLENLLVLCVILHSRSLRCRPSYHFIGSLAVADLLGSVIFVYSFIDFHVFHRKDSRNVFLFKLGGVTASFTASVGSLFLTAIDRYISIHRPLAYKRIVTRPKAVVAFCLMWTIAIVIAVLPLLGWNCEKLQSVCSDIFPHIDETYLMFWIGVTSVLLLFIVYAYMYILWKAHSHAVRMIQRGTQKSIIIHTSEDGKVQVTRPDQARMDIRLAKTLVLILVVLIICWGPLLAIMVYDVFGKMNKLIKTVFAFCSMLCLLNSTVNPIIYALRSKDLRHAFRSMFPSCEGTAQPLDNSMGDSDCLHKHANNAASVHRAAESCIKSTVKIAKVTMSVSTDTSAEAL
Sequence of Cannabinoid receptor 1 (Mus musculus) (P47746 whole entry): as the sequence (P47746 whole entry) above

As to `Cc1c(C(NN2CCCCC2)C(F)(F)F)nn(-c2ccc(Cl)cc2Cl)c1-c1ccc(Cl)cc1` (racemic), the results for the Ki on Cannabinoid receptor 1 and at Cannabinoid receptor 2 were 0.287 µM and above 5 µM, respectively. The outcome in data set [1] was Active. The outcome in data set [2] was inactive. In [3], the inhibition result was “Active”. The Ratio Ki in the data set listed under Mus musculus [4] is below 0.057. Also, the Intrinsic activity result in [5] is “inactive”.
Consider `Cc1c(/C(F)=C/C2CCCCC2)nn(-c2ccc(Cl)cc2Cl)c1-c1ccc(Cl)cc1`, for which the Ki on Cannabinoid receptor 1 is 0.0258 µM; on Cannabinoid receptor 2, 1.95 µM. Further, the Activity entry in the data set with Mus musculus [6] is “Non-toxic”. The outcome (in data set [1]; in the data set with Mus musculus [7]) was Active. Moreover, the outcome in data set [2] was inactive. Further, the Intrinsic activity entry in [8] and in data set [5] was “inactive” in each case. The inhibition result in data set [9] was “Active”. In the data set filed under Mus musculus [4], the Ratio Ki was 0.013.
`Cc1c(C(O)CC2CCCCC2)nn(-c2ccc(Cl)cc2Cl)c1-c1ccc(Cl)cc1` (racemic): the Ki on Cannabinoid receptor 2 came to 4.2 µM. In addition, the result (in [1]; in the data set with Mus musculus [10]) was Active. For the same compound, in [2], the outcome was inactive. Further, the Intrinsic activity entry in data set [8] and in [5] was “inactive” each time. The inhibition entry in data set [3] was “Active”.
Consider `Cc1c(/C(F)=C\C2CCCCC2)nn(-c2ccc(Cl)cc2Cl)c1-c1ccc(Cl)cc1`, for which the values for the Ki at Cannabinoid receptor 1 and on Cannabinoid receptor 2 were 0.412 µM and 4 µM, respectively. Moreover, the result in data set [1] was Active. The Ratio Ki in the data set filed under Mus musculus [4] amounted to 0.103. For the same compound, in data set [5], the Intrinsic activity entry is “inactive”.
Regarding `Cc1c(C(=O)NN2CCCCC2)nn(-c2ccc(Cl)cc2Cl)c1-c1ccc(Cl)cc1` [RIMONABANT], the inhibition entry in [11] is “Active”. The outcome with Mus musculus [12] and with Mus musculus [13] was Active. The outcome in data set [2] was inactive. The Activity result in the data set on Mus musculus [14] and in the data set on Mus musculus [15] was “Toxic” throughout.
In the case of `Cc1c(C(=O)CC2CCCCC2)nn(-c2ccc(Cl)cc2Cl)c1-c1ccc(Cl)cc1`, the Ki amounted to 0.0461 µM at Cannabinoid receptor 1 and 2.23 µM on Cannabinoid receptor 2. The result (in data set [1]; in the data set on Mus musculus [10]) was Active. Moreover, the outcome in data set [2] was inactive. In addition, in data set [8], the Intrinsic activity result was “inactive”. The inhibition result in [9] was “Active”. In addition, the Ratio Ki in the data set listed under Mus musculus [4] is 0.021.
On to `Cc1c(/C=C/C2CCCCC2)nn(-c2ccc(Cl)cc2Cl)c1-c1ccc(Cl)cc1`, for which the Ki on Cannabinoid receptor 1 worked out at 0.0112 µM; on Cannabinoid receptor 2 it was 3.8 µM. In addition, the result (in data set [1]; in the data set on Mus musculus [16]) was Active. In addition, the outcome in data set [2] was inactive. The inhibition result in data set [9] is “Active”. Also, in the data set listed under Mus musculus [4], the Ratio Ki was 0.003. Further, the Intrinsic activity result in data set [5] is “inactive”.
